Laboratory results reported in publication PMC2937276 (Molecular cancer therapeutics, 2010).

Key:
[1] = test system: EGFR-driven mouse GBM tumor primary cell cultures (GBM-1 & -2); assay: Cell counting, growth of GBM cell cultures under drug; type: cell-based; details: increasing concentrations for 24 hours; 250 nM over time
In short: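 Mouse primary GBM cultures (GBM-1: wild-type plus vIII EGFR; GBM-2: EGFRvIII), alongside primary mouse astrocytes, kept in DMEM with 10% FBS. Cells exposed to increasing test-compound concentrations for 24 h, or to 250 nM for varying times. Viable cells counted and expressed as percent of untreated cells. Mean of triplicates with S.D.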

[2] = test system: GBM culture 2227; assay: XTT cell proliferation assay; type: cell-based, Mouse; details: Mus musculus, 36 h
In short: (§1)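 Primary human or mouse GBM cultures (DMEM, 10% FBS) were seeded at 5000 cells per 96-well well. Cells were cultured with test compound or vehicle for 36 h. Proliferation was read by XTT assay in quadruplicate. IC50 came from nonlinear-regression curve fitting.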

[3] = test system: GBM cells; assay: Apoptosis analysis; type: cell-based, Mouse; details: 250 nM
In short: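 Two apoptosis read-outs on primary mouse GBM cultures (DMEM, 10% FBS), each with 250 nM compound for the indicated times. Pyknotic nuclei: 10,000 cells per chamber-slide well, fixed in fresh 4% PFA for 15 min, Hoechst 33258 at 5 µg/ml for 5 min. Nuclei were scored by fluorescence microscopy as % pyknotic over total across three areas. Cleaved caspase-3: western blot. Mean of three independent experiments ± SD.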

[4] = test system: EGFRvIII-driven GBM tumors; assay: Treatment of mice bearing GBM tumors; type: in vivo
In short: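 Adult (≥3 months) conditional EGFR*/Cdkn2a/Pten/CAG-luc mice under ketamine/xylazine received 250 nL adeno-CMV-Cre stereotaxically into the brain. Tumours were followed by luciferin (225 mg/kg IP) bioluminescence and randomised at the signal threshold. Dosing: 100 mg/kg IP in DMA/Tween 20/Cremophor/saline vehicle, or vehicle alone, thrice weekly ×2 weeks, then twice weekly for >100 days. At 180 days, survivors were perfused with PFA; coronal paraffin sections were H&E-stained. N=5 control, N=4 treated.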

[5] = test system: GBM culture 41; assay: XTT cell proliferation assay; type: cell-based, Mouse; details: Mus musculus, 36 h
In short: as §1

[6] = test system: Hsp90 client proteins EGFR, Akt, Cdk4 and Cyclin D1; assay: Immunoblot analysis of Hsp90 client proteins in mouse GBM cultures; type: cell-based
In short: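 Mouse GBM-1 and GBM-2 cultures and primary astrocytes treated with 250 nM test compound for varying times, or for 24 h against vehicle. RIPA lysates with 5 mM Na3VO4 and protease inhibitors. 40 µg resolved by SDS-PAGE onto PVDF, blocked in TBS-T/BSA/milk. Primary antibodies overnight at 4°C, secondary 1:10000 for 1 h at room temperature, ECL detection. Dynamin as control.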

[7] = test system: GBM culture 46; assay: XTT cell proliferation assay; type: cell-based, Mouse; details: Mus musculus, 36 h
In short: as §1

[8] = test system: GBM culture GBM59; assay: XTT cell proliferation assay; type: cell-based, Human; details: Homo sapiens, 36 h
In short: as §1

[9] = test system: Hsp90 client proteins EGFR, Akt, Cdk4 and CyclinD1; assay: Immunoblot analysis of Hsp90 client proteins in human GBM cultures; type: cell-based; details: human primary GBM culture cells; 250 nM, 24 hours
In short: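 Human primary GBM cultures in DMEM with 10% FBS, given 250 nM test compound or vehicle for 24 h. Lysed in RIPA with 5 mM Na3VO4 and protease inhibitors. Equal protein (40 µg) resolved by SDS-PAGE, transferred to PVDF, blocked in TBS-T with 1% BSA and 5% milk. Primary antibodies overnight at 4°C, secondary 1:10000 for 1 h at room temperature, ECL.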

[10] = Hepatotoxicity and toxicity on exposure in mice; type: in vivo
[11] = test system: GBM culture GBM12; assay: XTT cell proliferation assay; type: cell-based, Human; details: Homo sapiens, 36 h
In short: as §1

[12] = test system: GBM culture 103; assay: XTT cell proliferation assay; type: cell-based, Mouse; details: Mus musculus, 36 h
In short: as §1

[13] = test system: GBM culture GBM8; assay: XTT cell proliferation assay; type: cell-based, Human; details: Homo sapiens, 36 h
In short: as §1

[14] = test system: GBM culture 2415; assay: XTT cell proliferation assay; type: cell-based, Mouse; details: Mus musculus, 36 h
In short: as §1

[15] = Brain concentrations of HSP90 inhibitors after a single i.p. injection; details: NCR-Nude, mouse, intraperitoneal
[16] = test system: GBM culture 42; assay: XTT cell proliferation assay; type: cell-based, Mouse; details: Mus musculus, 36 h
In short: as §1

[17] = test system: GBM culture GBM-2; assay: XTT cell proliferation assay; type: cell-based, Mouse; details: Mus musculus, GBM2, 36 h
In short: as §1

[18] = test system: GBM culture GBM22; assay: XTT cell proliferation assay; type: cell-based, Human; details: Homo sapiens, 36 h
In short: as §1

[19] = test system: GBM culture 2736; assay: XTT cell proliferation assay; type: cell-based, Mouse; details: Mus musculus, 36 h
In short: as §1

[20] = test system: GBM culture GBM15; assay: XTT cell proliferation assay; type: cell-based, Human; details: Homo sapiens, 36 h
In short: as §1

[21] = test system: GBM culture 102; assay: XTT cell proliferation assay; type: cell-based, Mouse; details: Mus musculus, 36 h
In short: as §1

[22] = test system: GBM culture GBM-1; assay: XTT cell proliferation assay; type: cell-based, Mouse; details: Mus musculus, GBM1, 36 h
In short: as §1

With `O=C1OCC/C=C/CC/C=C/C(=N/OCC(=O)N2CCCCC2)Cc2c(Cl)c(O)cc(O)c21` [NXD30001] the “inhibition of GBM cell growth” value [1] was “dose and time dependent inhibition of GBM cell growth”, the IC50 [2] was 0.134 ± 0.0077 µM and the “cleaved-caspase 3 (western blot)” value [3] was “appearance of cleaved-caspase 3”. For the same compound, the “increase in apoptosis level (pyknotic nucleated cells)” value [3] was 10 fold, the “effect on survival (Kaplan-Meier)” value ([4]; 100 mg/kg i.p. thrice weekly (X2) then twice weekly, versus vehicle) was “statistically significant prolongation in survival” and the “survival of treated animals” value ([4]; half of the treated animals, 100 mg/kg i.p. thrice weekly (X2) then twice weekly, N=4 treated) was > 180 days. For the same compound, the “histological analysis of H&E stained brain sections of surviving animals” value ([4]; surviving treated animals, after 180 days) was “few remaining tumor cell clusters”, the IC50 [5] was 0.0802 ± 0.0059 µM and the “Hsp90 client protein levels (western blot)” value (“Hsp90 client protein levels” for short) ([6]; GBM-1 & -2 cultures, 250 nM for the indicated times) was “degradation of the Hsp90 client proteins EGFR, Akt, Cdk4 and Cyclin D1”. For the same compound, the “Hsp90 client protein levels” value ([6]; mouse primary GBM culture cells, 250 nM, 24 hours) was “deplete the Hsp90 client proteins EGFR, Akt, Cdk4 and CyclinD1”, the IC50 [7] was 0.0543 ± 0.0125 µM and the IC50 [8] was 0.232 ± 0.0132 µM. The “Hsp90 client protein levels” value [9] was “deplete the Hsp90 client proteins EGFR, Akt, Cdk4 and CyclinD1”, the “toxicity observed in the treated animals” value ([10]; GBM-bearing mice treated with 100 mg/kg i.p.) was “absence of toxicity” and the hepatotoxicity ([10]; short and long term exposure in mice, data not shown and ref 13) was “does not result in hepatotoxicity”. It also gave an IC50 [11] of 2.33 ± 0.06 µM, an IC50 [12] of 0.576 ± 0.0148 µM and an IC50 [13] of 5.69 ± 0.45 µM. The IC50 [14] was 0.251 ± 0.0577 µM, the concentration at 6 h ([15]; 100 mg/kg) was 676 ng/g and the concentration at 12 h ([15]; 100 mg/kg) was 823 ng/g. The concentration at 24 h ([15]; 100 mg/kg) was 271 ng/g, the concentration at 48 h ([15]; 100 mg/kg) was 10.7 ng/g and the concentration at 6 h ([15]; 150 mg/kg) was 1440 ng/g. For the same compound, the concentration at 12 h ([15]; 150 mg/kg) was 3420 ng/g, the concentration at 24 h ([15]; 150 mg/kg) was 900 ng/g and the concentration at 48 h ([15]; 150 mg/kg) was 116 ng/g. The IC50 [16] was 0.0738 ± 0.0007 µM, the IC50 [17] was 0.111 ± 0.0094 µM and the IC50 [18] was 5.26 ± 0.152 µM. For the same compound, the IC50 [19] was 0.0776 ± 0.0028 µM, the IC50 [20] was 0.0607 ± 0.0005 µM and the IC50 [21] was 0.36 ± 0.0216 µM. For the same compound, the IC50 [22] was 0.0783 ± 0.0083 µM.
